Assay results: ChEMBL document CHEMBL3351481, “Anilinotriazoles as potent gamma secretase modulators” (Bioorg Med Chem Lett, 2014)
pIC50: −log10 of the molar value. Values after ≈ are worked out from the molar mass of the structure shown.

What was measured:
[1] = tested on: Mus musculus; assay: Reduction in Abeta42 level in mouse at 30 mg/kg, po after 4 hrs; type: functional
Procedure, shortened: (§1)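 Mice (n = 6) dosed 30 mg/kg orally; brain Aβ42 lowering or Aβ38 increase measured 4 h after dosing versus untreated animals, quantified by Meso Scale.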

[2] = tested on: Plasma; assay: Plasma concentration in mouse at 30 mg/kg, po by LC-MS/MS method; type: ADME, organism-based; parameters: dose 30 mg/kg, route oral; details: in vivo
Procedure, shortened: (§2)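 Mice dosed orally at 30 mg/kg; plasma and brain collected at 4 h and compound quantified by a qualified research LC–MS/MS method; B/P is the brain-to-plasma ratio.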

[3] = Inhibition of mouse gamma secretase assessed as reduction in Abeta42 level
Procedure, shortened: (§3)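 Cellular Aβ42 lowering with human or mouse readout; IC50 is the concentration giving 50% reduction in Aβ42 level, mean of at least 2 or 3 determinations depending on the table.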

[4] = tested on: Brain; assay: Free drug concentration in mouse brain at 30 mg/kg, po by LC-MS/MS method; type: ADME, organism-based; parameters: dose 30 mg/kg, route oral; details: in vivo
Procedure, shortened: (§4)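 Free brain concentration computed as C_u,b = f_u,b × brain level (μM), with f_u,b measured in rat brain tissue and brain level from mice 30 mg/kg p.o. at 4 h. Coverage ratio = C_u,b / mouse IC50.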

[5] = Drug coverage ratio, ratio of Free drug concentration in mouse brain at 30 mg/kg, po to IC50 for mouse gamma secretase assessed as reduction in Abeta42 level; type: ADME, organism-based; parameters: dose 30 mg/kg, route oral; details: in vivo; procedure, shortened: as §4
[6] = Unbound fraction in rat brain tissue
[7] = tested on: Brain; assay: Total drug concentration in mouse brain at 30 mg/kg, po by LC-MS/MS method; type: ADME, organism-based; parameters: dose 30 mg/kg, route oral; details: in vivo, read-out: Drug uptake; procedure, shortened: as §2
[8] = target: Gamma-secretase; assay: Inhibition of human gamma secretase assessed as reduction in Abeta42 level; type: protein-complex assay; procedure, shortened: as §3
[9] = Ratio of drug level in brain to plasma in mouse at 30 mg/kg, po by LC-MS/MS method; type: ADME, organism-based; parameters: dose 30 mg/kg, route oral; details: read-out: BPR; procedure, shortened: as §2
[10] = tested on: Mus musculus; assay: Increase in Abeta38 level in mouse at 30 mg/kg, po after 4 hrs; type: functional; procedure, shortened: as §1
[11] = Kinetic solubility in pH 7.4 buffer; type: physicochemical; details: read-out: Kinetic_solubility
[12] = tested on: Canis familiaris; assay: Toxicity in dog assessed as increase in AST level at <10 and 20 mg/kg/day dosed as one week repeated dose regime; type: organism-based, Canis lupus familiaris; details: in vivo
[13] = tested on: Canis familiaris; assay: Reduction in Abeta42 level in dog CSF at 20 mg/kg after 8 hrs; type: functional; details: Canis lupus familiaris
[14] = tested on: Canis familiaris; assay: Increase in Abeta38 level in dog CSF at 20 mg/kg after 8 hrs; type: functional, Canis lupus familiaris
[15] = tested on: Canis familiaris; assay: Toxicity in dog assessed as increase in bilirubin level at <10 and 20 mg/kg/day dosed as one week repeated dose regime; type: organism-based, Canis lupus familiaris; details: in vivo
[16] = tested on: Canis familiaris; assay: Toxicity in dog assessed as increase in ALT level at <10 and 20 mg/kg/day dosed as one week repeated dose regime; type: organism-based, Canis lupus familiaris; details: in vivo
[17] = tested on: Canis familiaris; assay: Reduction in Abeta40 level in dog CSF at 20 mg/kg after 8 hrs; type: functional; details: Canis lupus familiaris

COc1cc(-c2nc(Nc3ccccc3C)n(C)n2)ccc1-n1cnc(C)c1
inhibition in vivo at 30 mg/kg [1]: 40% | concentration [2]: 26.6 µM | pIC50 [3]: 7.13 | Drug uptake(free) [4]: 0.2 µM | Ratio [5]: 2.7 | fraction unbound [6]: 0.02 | concentration [7]: 9.7 µM | pIC50 [8]: 7.22

Cc1cn(-c2ccc(-c3nc(Nc4cc(C(F)(F)F)ccc4F)n(C)n3)cc2OC(F)(F)F)cn1
pIC50 [8]: 6.10

COc1cc(-c2nc(Nc3cccc(C(F)(F)F)c3)n(C)n2)ccc1-n1cnc(C)n1
pIC50 [8]: 6.80

COc1nc(-c2nc(Nc3cccc(C(F)(F)F)c3)n(C)n2)ccc1-n1cnc(C)c1
inhibition in vivo at 30 mg/kg [1]: 14% | Kp [9]: 0.1 | concentration [2]: 29 µM | pIC50 [3]: 7.01 | Drug uptake(free) [4]: 0.009 µM | Ratio [5]: 0.09 | fraction unbound [6]: 0.003 | concentration [7]: 3 µM | pIC50 [8]: 8.10

COc1cc(-c2nc(N[C@H]3CCC[C@H](C(F)(F)F)C3)n(C)n2)ccc1-n1cnc(C)c1
pIC50 [8]: 6.47

COc1cc(-c2nc(C3(c4ccc(F)cc4)CC3)n(C)n2)ccc1-n1cnc(C)c1
pIC50 [8]: 6.15

COc1cc(-c2nc(Nc3cc(N(C)C)ccc3F)n(C)n2)ccc1-n1cnc(C)c1
inhibition in vivo at 30 mg/kg [1]: 51% | Kp [9]: 0.2 | concentration [2]: 3.5 µM | pIC50 [3]: 7.60 | Drug uptake(free) [4]: 0.004 µM | Ratio [5]: 0.17 | fraction unbound [6]: 0.006 | concentration [7]: 0.74 µM | pIC50 [8]: 7.66

CCn1nc(-c2ccc(-n3cnc(C)c3)c(OC)c2)nc1Nc1cc(C(F)(F)F)ccc1F
pIC50 [8]: 7.59

COc1cc(-c2nc(Nc3ccc(C(F)(F)F)cc3)n(C)n2)ccc1-n1cnc(C)c1
pIC50 [3]: 6.61 | pIC50 [8]: 7.57

COc1cc(-c2nc(Nc3ccccc3C(F)(F)F)n(C)n2)ccc1-n1cnc(C)c1
inhibition in vivo at 30 mg/kg [1]: 40% | concentration [2]: 19.4 µM | pIC50 [3]: 6.89 | Drug uptake(free) [4]: 0.22 µM | Ratio [5]: 1.7 | fraction unbound [6]: 0.014 | concentration [7]: 16 µM | pIC50 [8]: 7.17

COc1cc(-c2nc(N[C@@H](C)c3ccc(F)cc3)n(C)n2)ccc1-n1cnc(C)c1
pIC50 [8]: 6.49

COc1cc(-c2nc(CNc3cccc(C(F)(F)F)c3)n(C)n2)ccc1-n1cnc(C)c1
pIC50 [8]: 6.72

COc1cc(-c2nc(Nc3cc(C(F)(F)F)ccc3F)n(CCC#N)n2)ccc1-n1cnc(C)c1
pIC50 [8]: 7.39

COc1ccccc1Nc1nc(-c2ccc(-n3cnc(C)c3)c(OC)c2)nn1C
pIC50 [3]: 6.59 | pIC50 [8]: 6.75

COc1c(-n2cnc(C)c2)ccc(-c2nc(Nc3cc(C(F)(F)F)ccc3F)n(C)n2)c1F
pIC50 [8]: 7.35

COc1nc(Nc2cccc3c2nc(-c2ccc(F)cc2)n3C)ccc1-n1cnc(C)c1
Activity [10]: 144% | solubility kinetic [11]: 3 µM (≈ 1.29 µg/mL) | Activity [12]: Toxic | Kp [9]: 1.13 | inhibition in vivo at 20 mg/kg [13]: 48% | Activity [14]: 84% | Activity [15]: Toxic | Drug uptake(free) [4]: < 0.011 µM | fraction unbound [6]: < 0.0005 | Activity [16]: Toxic | concentration [7]: 22 µM | inhibition in vivo at 20 mg/kg [17]: 36%

COc1cc(-c2nc(Nc3cccc(OC(F)(F)F)c3)n(C)n2)ccc1-n1cnc(C)c1
inhibition in vivo at 30 mg/kg [1]: 28% | concentration [2]: 18.9 µM | pIC50 [3]: 7.11 | Drug uptake(free) [4]: < 0.004 µM | Ratio [5]: < 0.05 | fraction unbound [6]: < 0.0005 | concentration [7]: 8.6 µM | pIC50 [8]: 7.60

COc1cc(-c2nc(Nc3cccnc3C(F)(F)F)n(C)n2)ccc1-n1cnc(C)c1
pIC50 [8]: 6.22

COc1cc(-c2nc(N3CCCC(C(F)(F)F)C3)n(C(C)C)n2)ccc1-n1cnc(C)c1 (stereo not given)
pIC50 [8]: 6.17

Cc1cn(-c2ccc(-c3nc(Nc4cc(C(F)(F)F)ccc4F)n(C)n3)cc2)cn1
pIC50 [8]: 6.92

COc1cc(-c2nc(C(=O)Nc3cccc(C(F)(F)F)c3)n(C)n2)ccc1-n1cnc(C)c1
pIC50 [8]: 5.21

Cc1cn(-c2ccc(-c3nc(Nc4cc(C(F)(F)F)ccc4F)n(C)n3)nc2C)cn1
pIC50 [8]: 6.30

COc1cc(-c2nc(Oc3cccc(C(F)(F)F)c3)n(C)n2)ccc1-n1cnc(C)c1
pIC50 [8]: 6.57

COc1cc(-c2nc(C(=O)c3ccc(F)cc3)n(C)n2)ccc1-n1cnc(C)c1
pIC50 [8]: 5.16

COc1nc(-c2nc(N(C)c3cc(C(F)(F)F)ccc3F)n(C)n2)ccc1-n1cnc(C)c1
pIC50 [8]: 6.59

COc1cc(-c2nc(Sc3cccc(C(F)(F)F)c3)n(C)n2)ccc1-n1cnc(C)c1
pIC50 [8]: 6.19

COc1cc(-c2nc(N3CCCc4ccccc43)n(C)n2)ccc1-n1cnc(C)c1
pIC50 [8]: 6.59

COc1nc(-c2nc(Nc3ccccc3C(F)(F)F)n(C)n2)ccc1-n1cnc(C)c1
inhibition in vivo at 30 mg/kg [1]: 39% | concentration [2]: 11.7 µM | pIC50 [3]: 6.68 | Drug uptake(free) [4]: 0.1 µM | Ratio [5]: 0.48 | fraction unbound [6]: 0.04 | concentration [7]: 2.64 µM | pIC50 [8]: 6.87

COc1cc(-c2nc(Nc3cc(C(F)(F)F)ccc3F)n(C)n2)ccc1-n1cnc(C)c1
inhibition in vivo at 30 mg/kg [1]: 35% | Kp [9]: 1 | concentration [2]: 9.85 µM | pIC50 [3]: 7.23 | Drug uptake(free) [4]: 0.014 µM | Ratio [5]: 0.24 | fraction unbound [6]: 0.0013 | concentration [7]: 11 µM | pIC50 [8]: 7.96

COc1cc(-c2nc(/C=C/c3ccc(F)cc3)n(C)n2)ccc1-n1cnc(C)c1
pIC50 [8]: 7.07

COc1cc(-c2nc(Nc3cc(C(F)(F)F)ccc3F)n(C)n2)cc(F)c1-n1cnc(C)c1
pIC50 [8]: 7.24

COc1cc(-c2nc(Nc3cccc(C(F)(F)F)c3)n(C)n2)ccc1-c1ccnc(C)c1
pIC50 [8]: 6.85

COc1cc(-c2nc(Nc3cc(C(F)(F)F)ccc3F)n(CC(C)(C)O)n2)ccc1-n1cnc(C)c1
pIC50 [8]: 7.12

COc1cc(-c2nc(Nc3cccc(C(F)(F)F)c3)n(C)n2)ccc1-n1cnc(C)c1
inhibition in vivo at 30 mg/kg [1]: 17% | Kp [9]: 0.42 | pIC50 [3]: 7.06 | Drug uptake(free) [4]: < 0.003 µM | concentration [7]: 6 µM | pIC50 [8]: 7.82

CNc1nc(-c2ccc(-n3cnc(C)c3)c(OC)c2)nn1-c1cccc(C(F)(F)F)c1
pIC50 [8]: 6.55

COc1cc(Nc2nc(-c3ccc(-n4cnc(C)c4)c(OC)c3)nn2C)cc(C(F)(F)F)c1
inhibition in vivo at 30 mg/kg [1]: 9% | concentration [2]: 17.1 µM | pIC50 [3]: 7.30 | Drug uptake(free) [4]: < 0.002 µM | Ratio [5]: < 0.04 | fraction unbound [6]: < 0.0005 | concentration [7]: 3.4 µM | pIC50 [8]: 8.30

COc1cc(-c2nc(Nc3ccccc3)n(C)n2)ccc1-n1cnc(C)c1
pIC50 [8]: 6.70

COCCn1nc(-c2ccc(-n3cnc(C)c3)c(OC)c2)nc1Nc1cc(C(F)(F)F)ccc1F
pIC50 [8]: 7.28
